# Assay results reported in PubChem BioAssay.
# Active and inactive are the calls of the source.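 The calls were made as follows, unless noted: active = GFP response above 150% of the DMSO level; inconclusive = fewer than 70 events counted for a yeast strain; inactive = the rest.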
# How the values were obtained:
# [1] = hit retest on RPL19A-GFP reporter strain – cell-based, S. cerevisiae, flow cytometry, cherry picks, mother/daughter gates, confirmation (AID 2270;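 active = GFP response below 50% of the DMSO control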); conditions: 3 h, at 10 µM, stronger effect = lower value, 100 = same GFP as DMSO wells
# [2] = yeast TOR pathway reporter LAP4-GFP change – cell-based, cherry picks, flow cytometry, mother/daughter gates, confirmation (AID 2271;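 active = GFP response above 150% of the DMSO control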;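 also: ratio of sample to DMSO plate mean so 100% equals DMSO level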); conditions: S. cerevisiae LAP4-GFP strain, 3 h, at 10 µM, stronger effect = higher value, 100 means same as DMSO control
# Procedure, shortened: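 Test system: GFP-fusion yeast strain. Medium: synthetic complete (SC) yeast growth medium. Timing: 3 h treatment at 30 °C with rotation. Measured by: GFP by flow cytometry. Control set: positive rapamycin (400 ng/mL), negative DMSO.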
# [3] = TOR pathway reporter MEP2-GFP, retest of hits – S. cerevisiae, flow cytometry GFP, cherry picks, confirmation (AID 2272;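 active = GFP response above 150% of the DMSO control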;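 also: ratio of well signal to plate DMSO mean so 100% equals DMSO level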); conditions: S. cerevisiae MEP2-GFP strain, 3 h, at 10 µM, stronger effect = higher value
# [4] = yeast AGP1-GFP fluorescence change, single-dose – cell-based, flow cytometry, S. cerevisiae, cherry picks, confirmation (AID 2273);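 also: median GFP channel fluorescence over the whole cell population gate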; conditions: S. cerevisiae AGP1-GFP strain, 3 h, at 10 µM
# [5] = TOR pathway CIT2 reporter hit retest – S. cerevisiae, GFP fusion, cherry picks, mother/daughter gates, confirmation (AID 2274); conditions: S. cerevisiae CIT2-GFP strain, flow cytometry, 3 h, at 10 µM, stronger effect = higher value
# [6] = measured here: daughter cell gate
# [7] = measured here: mother cell gate
# [8] = measured here: daughter cell gate response
# [9] = measured here: mother cell gate response
SMILES,GFP response vs DMSO [1],"GFP response vs DMSO [1, 6]","GFP response vs DMSO [1, 7]",GFP response relative to DMSO [2],"GFP response relative to DMSO [2, 8]","GFP response relative to DMSO [2, 9]",GFP response vs DMSO [3],"GFP response, % of DMSO [4]","GFP response, % of DMSO [5]","GFP response, % of DMSO [5, 6]","GFP response, % of DMSO [5, 7]"
Brc1cc(Br)c2nc(-c3cccs3)ccc2c1,97.4% (inactive),99.1%,96.7%,99.5% (inactive),99.1%,98.4%,101% (inactive),98.2% (inactive),100% (inactive),97.4%,99.3%
Cc1ccc(C(=O)c2nocc2C(=O)c2cccs2)cc1,98.7% (inactive),93.6%,99.8%,123% (inactive),111%,128%,95.4% (inactive),89.9% (inactive),80.6% (inactive),79.7%,80.5%
CCn1c(=O)c(C(C)=O)c(O)c2ccccc21,104% (inactive),101%,104%,89.3% (inactive),87.7%,91%,96.8% (inactive),102% (inactive),97.3% (inactive),99.2%,91.9%
Cc1ccc(NC(=O)ON=C2CCCC2)cc1,101% (inactive),104%,93.5%,122% (inactive),115%,121%,109% (inactive),68.9% (inactive),167% (active),150%,167%
CCCOc1ccc(C(=O)NNC(=S)NC(=O)c2ccccc2)cc1,114% (inactive),111%,113%,149% (inactive),136%,150%,128% (inactive),98.3% (inactive),114% (inactive),116%,108%
N#Cc1nccnc1S(=O)(=O)c1cccs1,96.2% (inactive),99.5%,94.6%,166% (active),149%,162%,106% (inactive),96.1% (inactive),103% (inactive),103%,98.2%
C[C@@H](C(=O)Nc1nc2ccc(F)cc2s1)N1C(=O)C2CC=CCC2C1=O (some centres undefined),98.7% (inactive),97.8%,98.5%,103% (inactive),101%,104%,102% (inactive),99.7% (inactive),101% (inactive),100%,100%
Cc1cccn2c(=O)c(/C=C(\C#N)C(=O)NCc3ccco3)c(N3CCOCC3)nc12,100% (inactive),101%,99.6%,97% (inactive),97.5%,96.2%,99% (inactive),98% (inactive),100% (inactive),103%,98.1%
COc1cc(NC(=O)c2ccc(C)cc2)ccc1NC(=O)c1cc2ccccc2o1,95.4% (inactive),86%,85.2%,95.7% (inactive),91%,91%,99% (inactive),109% (inactive),100% (inactive),88.4%,89.5%
Cc1ccc(/C=N/Nc2ncc(Cl)cc2Cl)s1,86.7% (inactive),62.7%,78.2%,331% (active),202%,317%,115% (inactive),81.8% (inactive),107% (inactive),95.4%,98.5%
O=C(O)c1ccc2ccc3ccccc3c2c1,96.6% (inactive),94.2%,95%,99.5% (inactive),97.5%,98.4%,96.8% (inactive),105% (inactive),122% (inactive),121%,121%
CC(=O)Nc1cccc(C(=O)/C=C/c2ccc(C)cc2)c1,95.8% (inactive),96.8%,95.1%,117% (inactive),115%,120%,110% (inactive),102% (inactive),103% (inactive),103%,102%
CC1=C(C)/C(=N\OS(=O)(=O)c2ccccc2)C=CC1=O,99.1% (inactive),98.8%,91.2%,250% (active),196%,236%,112% (inactive),93.4% (inactive),105% (inactive),111%,95.6%
CSc1ccc(/C=N/NC(=O)c2ccc(O)cc2)cc1,97.8% (inactive),98.1%,98.5%,97% (inactive),97.5%,96.2%,103% (inactive),103% (inactive),103% (inactive),103%,103%
c1ccc2oc(SCc3nc4ccccc4s3)nc2c1,99% (inactive),98.9%,98.9%,106% (inactive),104%,106%,98.3% (inactive),95% (inactive),99.7% (inactive),99.1%,99.7%
O=S(=O)(c1ccc(NC(=S)N/N=C/c2cccc(Oc3ccccc3)c2)cc1)N1CCOCC1,97.8% (inactive),98.6%,97.3%,94.9% (inactive),93.5%,96.2%,105% (inactive),106% (inactive),102% (inactive),103%,103%
CCOC(=O)CS(=O)(=O)c1nc(-c2ccc(F)cc2)cc(C(F)(F)F)n1,109% (inactive),113%,102%,170% (active),170%,165%,113% (inactive),108% (inactive),116% (inactive),123%,106%

SMILES,GFP response vs DMSO [1],"GFP response vs DMSO [1, 6]","GFP response vs DMSO [1, 7]",GFP response relative to DMSO [2],"GFP response relative to DMSO [2, 8]","GFP response relative to DMSO [2, 9]",GFP response vs DMSO [3],"GFP response, % of DMSO [4]","GFP response, % of DMSO [5]","GFP response, % of DMSO [5, 6]","GFP response, % of DMSO [5, 7]"
COc1ccccc1N1C(=O)CC(Sc2ncccc2C(=O)O)C1=O (centres undefined),100% (inactive),98.4%,100%,95% (inactive),95.6%,97.2%,100% (inactive),99.2% (inactive),100% (inactive),99.7%,99.8%
CC(=O)c1ccc(N2CCN(S(=O)(=O)c3ccc4c(c3)CC(C)N4C(C)=O)CC2)cc1 (centres undefined),95.8% (inactive),93.9%,91.9%,98.9% (inactive),97.5%,98.4%,103% (inactive),98.8% (inactive),104% (inactive),99.3%,103%
Cc1ccc(N2C(=O)C3C4C=CC(CNC(=S)Nc5ccc(Cl)cc5)(O4)C3C2=O)cc1 (centres undefined),102% (inactive),101%,100%,101% (inactive),103%,102%,102% (inactive),102% (inactive),99.1% (inactive),98.1%,97.7%
Cc1ccc(NC(=O)c2nc(S(=O)(=O)Cc3ccccc3)ncc2Cl)cc1,92% (inactive),92.5%,89.8%,141% (inactive),134%,140%,95.7% (inactive),100% (inactive),90% (inactive),89.9%,85.8%
Cc1c(C)c2ccc(OCC(=O)NCCCn3ccnc3)cc2oc1=O,97.8% (inactive),97.4%,98.5%,96.7% (inactive),96%,96.1%,105% (inactive),97.6% (inactive),101% (inactive),101%,101%
COC(CNC(=O)c1ccc2c3c(onc13)-c1ccccc1C2=O)OC,99.9% (inactive),103%,95.8%,188% (active),170%,189%,120% (inactive),86% (inactive),91.3% (inactive),98.1%,83.7%
Cn1nnnc1N=N/C(=N/Nc1ccccc1)c1ccccc1,97.6% (inactive),96.1%,97.3%,110% (inactive),107%,115%,94.7% (inactive),89.5% (inactive),87.2% (inactive),88.4%,85.8%
O=[N+]([O-])c1cccc(/C=N/Nc2ncc(Br)cn2)c1,90.9% (inactive),88.5%,90.6%,129% (inactive),121%,132%,128% (inactive),137% (inactive),86.1% (inactive),86.9%,83.7%
CCOC(=O)CNc1c(-c2ccc(O)cc2)nc2ccc(Cl)cn12,101% (inactive),99.8%,101%,96.5% (inactive),95%,97.5%,102% (inactive),95.4% (inactive),96.4% (inactive),96.4%,95.6%
CCCc1[nH]nc2c1C(c1cccnc1)C(C#N)=C(N)O2 (centres undefined),98.6% (inactive),97.9%,99.2%,99.2% (inactive),97.6%,98.3%,96.2% (inactive),103% (inactive),101% (inactive),99.1%,99.7%
Cc1cc(O)c(C(=O)/C=C/c2ccccc2)c(=O)o1,97.6% (inactive),101%,96.1%,144% (inactive),139%,148%,100% (inactive),97% (inactive),96.5% (inactive),99.7%,95.5%
COc1ccc2c(/C=C/c3cc[n+](C)cc3)c[nH]c2c1,102% (inactive),106%,101%,144% (inactive),152%,143%,199% (active),100% (inactive),161% (active),169%,157%
O=C(NC(=S)NNC(=O)c1cnccn1)c1ccc(Cl)cc1,103% (inactive),95%,98.2%,279% (active),241%,260%,114% (inactive),95.7% (inactive),106% (inactive),105%,98.2%
CC1=NNC(=O)/C1=C\c1cn(-c2ccccc2)nc1-c1cccs1,92.6% (inactive),88%,89.6%,288% (active),122%,269%,103% (inactive),120% (inactive),119% (inactive),93.8%,114%
CC(=O)c1ccc(NC(=O)CN2CCC(NC(=O)C3CCCCC3)CC2)cc1,102% (inactive),102%,103%,98.8% (inactive),97.9%,99.5%,104% (inactive),95.6% (inactive),96.4% (inactive),98.3%,95.6%
CC(=O)OCC(=O)[C@@]1(O)CC[C@H]2[C@@H]3CCC4=CC(=O)CC[C@]4(C)[C@H]3C(=O)C[C@@]21C,102% (inactive),100%,103%,101% (inactive),102%,102%,100% (inactive),100% (inactive),97.8% (inactive),96.5%,97.7%
O=C(c1ccccc1F)N1CCN(c2ccccc2)CC1,97% (inactive),97.9%,97.6%,99.2% (inactive),101%,98.3%,105% (inactive),95.2% (inactive),98.3% (inactive),101%,98.5%
